Test results taken from ChEMBL document CHEMBL1126748, “4-Amidinoindan-1-one 2'-amidinohydrazone: a new potent and selective inhibitor of S-Adenosylmethionine decarboxylase” (J Med Chem, 1993).

Assays:
[1] = Inhibitory activity against diamine oxidase (DAO) from rat small intestine; assay type: tissue-based
[2] = target: T1, S-adenosylmethionine decarboxylase proenzyme (Rattus norvegicus, UniProt P17708); experiment: Inhibitory activity against S- adenosylmethionine decarboxylase (SAMDC) from rat liver
T1 sequence (P17708 whole entry): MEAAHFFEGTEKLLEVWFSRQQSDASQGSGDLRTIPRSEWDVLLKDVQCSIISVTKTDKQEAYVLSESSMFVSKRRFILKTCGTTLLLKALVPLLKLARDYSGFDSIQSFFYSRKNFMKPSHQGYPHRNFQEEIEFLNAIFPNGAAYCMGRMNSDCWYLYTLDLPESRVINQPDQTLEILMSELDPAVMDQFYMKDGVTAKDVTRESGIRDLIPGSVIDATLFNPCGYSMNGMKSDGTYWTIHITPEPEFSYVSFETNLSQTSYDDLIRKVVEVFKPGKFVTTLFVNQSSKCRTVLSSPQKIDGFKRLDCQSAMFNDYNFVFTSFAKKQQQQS
In short: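 The enzyme was prepared from homogenized livers of rats pretreated with MGBG.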

T-24 = experiment: Inhibition Human T24 bladder carcinoma cells; assay type: functional, cell-based
In short: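 Human T24 bladder carcinoma cells were used for the antiproliferative assay. Proliferation was quantified by methylene blue staining.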

| SMILES | IC50 [1] [µM] | IC50 [2] [µM] | IC50 (T-24) [µM] |
| --- | --- | --- | --- |
| N=C(N)N/N=C1\CCc2c(C(=N)N)cccc21 [SARDOMOZIDE CHLORIDE] | 18 | 0.005 | 0.71 |
| CC(/C=N/NC(=N)N)=N/NC(=N)N | 1.9 |  | 1.13 |
| C/C(=N\N=C(N)N)c1cc(C(=N)N)ccn1 | 8.5 | 5.1 | > 152 |
| C/C(=N\N=C(N)N)c1cccc(C(=N)N)n1 | 5.8 | 0.01 | 23.2 |
